From ChEMBL document CHEMBL3124897, “A dynamic G-quadruplex region regulates the HIV-1 long terminal repeat promoter” (J Med Chem, 2013) come the findings set out here.

Active and inactive are the calls of the source. The rule behind the calls is not given here.

The test system of data set [1] is Human immunodeficiency virus 1. In words: Binding affinity to HIV 1 HXB2 G-quadruplex FL-LTR DNA assessed as blocking sites at G-tracts (4 to 2) after 20 mins by Taq polymerase stop assay. In outline:
(§1)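 Primer was 5'-32P-labelled (72 nM) and annealed to full-length LTR template (36 nM) in 10 mM lithium cacodylate, pH 7.4. Template was incubated with ligand plus 100 mM KCl for 20 min at room temperature. Extension used Taq Gold polymerase (2 U) at 47°C for 30 min. Reactions were stopped by EtOH precipitation, run on a 12% denaturing gel and read by phosphorimaging as stop sites at G-tracts.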

The subject of data set [2] is Human immunodeficiency virus 1. The experiment in a line: Binding affinity to HIV 1 HXB2 G-quadruplex LTR-3 DNA assessed as change in melting temperature at 16 uM after 24 hrs by circular dichroism spectropolarimeter analysis in the presence of K+. In outline: (§2)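 Oligonucleotides at 4 µM final in 10 mM lithium cacodylate, pH 7.4, with or without 100 mM KCl. Annealed at 95 °C for 5 min, slowly cooled, measured after 24 h. Ligand added after annealing at 16 µM final. CD melting from 20–95 °C, 1 min equilibration per step. Tm taken from a van't Hoff two-state fit.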

Data set [3] concerns Human immunodeficiency virus 1. In words: Binding affinity to HIV 1 HXB2 G-quadruplex FL-LTR DNA assessed as blocking at G-tracts (6 and 5) after 20 mins by Taq polymerase stop assay. Summed up: as §1
The test system of data set [4] is Human immunodeficiency virus 1. In words: Binding affinity to HIV 1 HXB2 G-tract mutant m5/m4 FL-LTR assessed as formation of LTR G-quadruplex by Taq polymerase stop assay. Summed up: (§3)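 Primer extension on wild-type or mutant full-length LTR templates in 100 mM K+ with 100 nM ligand. Labelled primer (72 nM) annealed to template (36 nM) in 10 mM lithium cacodylate, pH 7.4. Ligand/KCl incubation 20 min at room temperature, then Taq Gold extension at 47°C for 30 min. Products on 12% denaturing gel, phosphorimaging of stop sites.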

Data set [5] relates to Human immunodeficiency virus 1. In words: Antiviral activity against wild type HIV 1 NL4-3 infected in human TZM-bl cells assessed as inhibition of viral replication at 3 to 6 uM after 48 hrs by luciferase reporter gene assay. It is filed as functional, organism-based. In outline:
(§4)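 TZM-bl cells (HIV-1 LTR-luciferase reporter line), 2×10^4 per well, grown overnight. Ligand preincubated with medium and wild-type or Nef-defective NL4-3 virus for 4 h before infection. Virus stocks were made by transfecting HEK 293T with proviral genomes and amplified in MT2 cells. Luciferase read on lysates after 48 h at 37°C. Values relative to DMSO-only infected control, n = 3, ±SEM.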
(In general: Reporter assays use an easily measured gene product as a stand-in for the process of interest.)

Data set [6] relates to Human immunodeficiency virus 1. In words: Binding affinity to HIV 1 HXB2 G-quadruplex LTR-FL DNA assessed as change in melting temperature at 16 uM after 24 hrs by circular dichroism spectropolarimeter analysis in the presence of K+. In outline:
as §2
(In general: Circular dichroism is widely used to follow secondary structure.)

Data set [7] has as its system Human immunodeficiency virus 1. The experiment in a line: Inhibition of wild-type HIV 1 HXB2 LTR DNA assessed as reduction in promoter activity at 6 uM after 24 hrs by GFP reporter assay in the presence of Tat. In outline:
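HEK 293T cells (2×10^5) transfected with pcLTR-EGFP, with Tat present. Ligand (1.5–6.0 µM) added 4 h after transfection and left overnight. Flow cytometry gated on GFP+ cells of viable morphology, 30000 events per sample; mean EGFP fluorescence read. n = 3, mean ± s.d., t-test.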

In data set [8] the test system is Human immunodeficiency virus 1. In words: Inhibition of HIV 1 HXB2 G-tract mutant m5 LTR DNA assessed as reduction in promoter activity at 1.5 to 6 uM after 24 hrs by luciferase assay. Summed up: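 HEK 293T cells (5.5×10^4 per well) transfected with LTR-firefly luciferase vector plus HSV-TK Renilla control vector (200 ng each). Cells treated with ligand at 1.5–6.0 µM. Firefly signal normalized to Renilla and expressed relative to untreated control. n = 3, mean ± s.d., Student's t-test.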

Data set [9] concerns Human immunodeficiency virus 1. The experiment in a line: Binding affinity to HIV 1 HXB2 G-tract mutant m6 FL-LTR DNA assessed as formation of LTR-2 G-quadruplex by Taq polymerase stop assay. In outline: as §3
In data set [10] the test system is Human immunodeficiency virus 1. The experiment in a line: Binding affinity to HIV 1 HXB2 G-tract mutant m6' FL-LTR assessed as formation of LTR-2 and LTR-3 G-quadruplex by Taq polymerase stop assay. Summed up:
as §3

In data set [11] the test system is Human immunodeficiency virus 1. In words: Binding affinity to HIV 1 HXB2 G-tract mutant m2 FL-LTR assessed as formation of LTR-2 G-quadruplex by Taq polymerase stop assay. Summed up: as §3
Data set [12] has as its system Human immunodeficiency virus 1. The experiment in a line: Inhibition of wild-type HIV 1 HXB2 LTR DNA assessed as reduction in promoter activity at 1.5 to 6 uM after 24 hrs by luciferase assay. Set-up: scale not given: the % may be the effect or the level left. Summed up:
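HEK 293T cells (5.5×10^4 per well) co-transfected with LTR-driven firefly luciferase (pGL4.10Luc2/LTR) and TK-promoter Renilla luciferase (pGL4.74), 200 ng each. Treated with ligand at 1.5–6.0 µM. Firefly signal normalized to Renilla. n = 3, mean ± s.d., Student's t-test.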

Data set [13] has as its system Human immunodeficiency virus 1. In words: Antiviral activity against Nef-deficient HIV 1 NL4-3 infected in human TZM-bl cells assessed as inhibition of viral replication at 3 to 6 uM after 48 hrs by luciferase reporter gene assay. In kind it is functional, organism-based. In outline:
as §4

The test system of data set [14] is Human immunodeficiency virus 1. In words: Binding affinity to HIV 1 HXB2 G-quadruplex LTR-2 DNA assessed as change in melting temperature at 16 uM after 24 hrs by circular dichroism spectropolarimeter analysis in the presence of K+. In outline:
as §2

Data set [15] relates to Human immunodeficiency virus 1. In words: Binding affinity to HIV 1 HXB2 G-tract mutant m3' FL-LTR assessed as effect on LTR G-quadruplex formation by Taq polymerase stop assay. In outline: as §3
In data set [16] the test system is Human immunodeficiency virus 1. In words: Binding affinity to HIV 1 HXB2 G-quadruplex LTR-2 DNA assessed as change in melting temperature at 16 uM after 24 hrs by circular dichroism spectropolarimeter analysis in the absence of K+. Summed up: as §2
Data set [17] relates to Human immunodeficiency virus 1. The experiment in a line: Binding affinity to HIV 1 HXB2 G-quadruplex LTR-3 DNA assessed as change in melting temperature at 16 uM after 24 hrs by circular dichroism spectropolarimeter analysis in the absence of K+. In outline: as §2
The test system of data set [18] is Human immunodeficiency virus 1. The experiment in a line: Binding affinity to HIV 1 HXB2 G-tract mutant m1 FL-LTR assessed as effect on LTR G-quadruplex formation by Taq polymerase stop assay. In outline: as §3
In data set [19] the test system is Human immunodeficiency virus 1. The experiment in a line: Inhibition of wild-type HIV 1 HXB2 LTR DNA assessed as reduction in promoter activity after 24 hrs by GFP reporter assay in the absence of Tat. In outline:
(§5)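 HEK 293T cells (2×10^5) transfected with LTR-EGFP plasmid, with or without Tat. Ligand (1.5–6.0 µM) added 4 h after transfection, then incubated overnight. Mean EGFP fluorescence measured by flow cytometry, 30000 events, gated on GFP+ cells with viable morphology. n = 3, mean ± s.d., Student's t-test.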

The subject of data set [20] is Human immunodeficiency virus 1. In words: Binding affinity to HIV 1 HXB2 G-tract mutant m3'' FL-LTR assessed as effect on LTR G-quadruplex formation by Taq polymerase stop assay. In outline: as §3
The test system of data set [21] is Human immunodeficiency virus 1. In words: Binding affinity to HIV 1 HXB2 G-tract mutant m3 FL-LTR assessed as formation of LTR-4 G-quadruplex by Taq polymerase stop assay. Summed up: as §3
The subject of data set [22] is Human immunodeficiency virus. In words: Binding affinity to HIV 1 HXB2 G-quadruplex LTR-4 DNA assessed as change in melting temperature at 16 uM after 24 hrs by circular dichroism spectropolarimeter analysis in the presence of K+. In outline:
as §2

Data set [23] concerns Human immunodeficiency virus 1. In words: Inhibition of wild-type HIV 1 HXB2 LTR DNA assessed as reduction in promoter activity after 24 hrs by GFP reporter assay in the presence of Tat. In outline: as §5
A short description of data set [24]: Cytotoxicity against human TZM-bl cells at 0.1 to 6 uM after 48 hrs. It is filed as cell-based. In outline:
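TZM-bl cells (2×10^4 per well) grown overnight, then exposed to compound in DMSO carrier at 37°C. Viability read after 48 h with Cell Titer Blue reagent.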

As to `CN(C)c1ccc(Nc2c3ccc(NC(=O)CCN4CCCC4)cc3nc3cc(NC(=O)CCN4CCCC4)ccc23)cc1`, the result in data set [1], in data set [4], in data set [8], in [11], in data set [15] and in data set [18] was inactive. The result in data set [20] was inactive. The ΔTm in [2] was found to be 42.3 °C; in [6], 5.6 °C; in data set [14] it was 39.9 °C; in data set [16], 17.6 °C; in data set [17] it was 12.9 °C; in data set [22], 54 °C. Further, the outcome in data set [3], in data set [9], in [10] and in [21] was Active. Further, the inhibition entry in data set [5] and in data set [13] was “Active” each time. Moreover, the results for the inhibition in data set [7], in data set [19] (concentration not given here) and in data set [23] were 50%, 30% and “Dose-dependent effect”, respectively. Also, the Activity is 70% in [12] and “Non-toxic” in data set [24].
For the molecule `C[n+]1ccc(-c2c3nc(c(-c4cc[n+](C)cc4)c4ccc([nH]4)c(-c4cc[n+](C)cc4)c4ccc([nH]4)c(-c4cc[n+](C)cc4)c4nc2C=C4)C=C3)cc1`, the outcome in data set [1] was inactive. Moreover, the ΔTm in data set [2] turned out to be 38 °C; in [6], 4.5 °C; in data set [14], 33.4 °C; in data set [16] it was 12.4 °C; in data set [17], 22.9 °C; in [22] it was 43.9 °C. Besides, in data set [3], the outcome was Active.
Consider `O=C1c2ccc3c4ccc5c6c(ccc(c7ccc(c2c37)C(=O)N1CCN1CCCCC1)c64)C(=O)N(CCN1CCCCC1)C5=O`, for which the ΔTm turned out to be 16.4 °C in [2]; 8.8 °C in data set [6]; 31.1 °C in data set [14]; 13.8 °C in data set [16]; 15 °C in [17]; 55.8 °C in [22].
As to `C[n+]1ccccc1-c1c2nc(c(-c3cccc[n+]3C)c3ccc([nH]3)c(-c3cccc[n+]3C)c3ccc([nH]3)c(-c3cccc[n+]3C)c3nc1C=C3)C=C2`, the inhibition entry in data set [5], in data set [13], in [19] and in [23] was “inactive” in each case.

Usually ΔTm stands for the shift of the melting midpoint relative to a reference. Usually inhibition stands for the change of the read-out against control, counted positive when it falls.
